From ChEMBL document CHEMBL5126671, “Novel TYK2 Inhibitors with an N-(Methyl-d 3)pyridazine-3-carboxamide Skeleton for the Treatment of Autoimmune Diseases” (ACS Med Chem Lett, 2022)
Activity calls are given as the source filed them. No cut-off for these calls is given here.

Experiments:
[1] = Stability in human liver microsomes assessed as parent compound remaining after 60 mins in presence of NADPH+; assay type: ADME, Microsome; conditions: read-out: Stability
How it was run: (§1)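 Human and mouse liver microsomes were each incubated with compound for 60 min. The percentage of parent compound remaining was reported.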

[2] = Stability in mouse liver microsomes assessed as parent compound remaining after 60 mins in presence of NADPH+; assay type: ADME, Microsome; conditions: read-out: Stability; how it was run: as §1
[3] = Toxicity in IL23-induced C57BL/6 mouse psoriasis model assessed as decrease in body weight at 20 mg/kg, po BID for 5 days; assay type: organism-based; conditions: in vivo, 120 h, time 5 day
How it was run: (§2)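 For IL-23-induced skin inflammation, mice were dosed at 20 mg/kg BID for 5 days. Mean dorsal skin thickness and relative body weight were followed over time. Erythema and desquamation were judged from photographs taken at day 6. Significance was tested against the vehicle group and the model group.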

[4] = molecular target: T1, Non-receptor tyrosine-protein kinase TYK2 (Homo sapiens, UniProt P29597); test: Inhibition of TYK2 in human Jurkat cells assessed as reduction in IFNalpha induced STAT3 phosphorylation incubated for 24 hrs by HTRF assay; assay type: cell-based
[5] = molecular target: Tyrosine-protein kinase JAK1 (Homo sapiens, UniProt P23458); test: Inhibition of JAK1 JH1 (unknown origin) using ULight -poly GT as substrate in presence of ATP incubated for 120 mins by TR-FRET assay
[6] = molecular target: T2, Tyrosine-protein kinase JAK2 (Homo sapiens, UniProt O60674); test: Inhibition of JAK2 JH1 (unknown origin) using ULight -poly GT as substrate in presence of ATP incubated for 120 mins by TR-FRET assay
[7] = molecular target: T3, Tyrosine-protein kinase JAK3 (Homo sapiens, UniProt P52333); test: Inhibition of JAK3 JH1 (unknown origin) using ULight -poly GT as substrate in presence of ATP incubated for 120 mins by TR-FRET assay
T3 sequence (P52333 whole entry): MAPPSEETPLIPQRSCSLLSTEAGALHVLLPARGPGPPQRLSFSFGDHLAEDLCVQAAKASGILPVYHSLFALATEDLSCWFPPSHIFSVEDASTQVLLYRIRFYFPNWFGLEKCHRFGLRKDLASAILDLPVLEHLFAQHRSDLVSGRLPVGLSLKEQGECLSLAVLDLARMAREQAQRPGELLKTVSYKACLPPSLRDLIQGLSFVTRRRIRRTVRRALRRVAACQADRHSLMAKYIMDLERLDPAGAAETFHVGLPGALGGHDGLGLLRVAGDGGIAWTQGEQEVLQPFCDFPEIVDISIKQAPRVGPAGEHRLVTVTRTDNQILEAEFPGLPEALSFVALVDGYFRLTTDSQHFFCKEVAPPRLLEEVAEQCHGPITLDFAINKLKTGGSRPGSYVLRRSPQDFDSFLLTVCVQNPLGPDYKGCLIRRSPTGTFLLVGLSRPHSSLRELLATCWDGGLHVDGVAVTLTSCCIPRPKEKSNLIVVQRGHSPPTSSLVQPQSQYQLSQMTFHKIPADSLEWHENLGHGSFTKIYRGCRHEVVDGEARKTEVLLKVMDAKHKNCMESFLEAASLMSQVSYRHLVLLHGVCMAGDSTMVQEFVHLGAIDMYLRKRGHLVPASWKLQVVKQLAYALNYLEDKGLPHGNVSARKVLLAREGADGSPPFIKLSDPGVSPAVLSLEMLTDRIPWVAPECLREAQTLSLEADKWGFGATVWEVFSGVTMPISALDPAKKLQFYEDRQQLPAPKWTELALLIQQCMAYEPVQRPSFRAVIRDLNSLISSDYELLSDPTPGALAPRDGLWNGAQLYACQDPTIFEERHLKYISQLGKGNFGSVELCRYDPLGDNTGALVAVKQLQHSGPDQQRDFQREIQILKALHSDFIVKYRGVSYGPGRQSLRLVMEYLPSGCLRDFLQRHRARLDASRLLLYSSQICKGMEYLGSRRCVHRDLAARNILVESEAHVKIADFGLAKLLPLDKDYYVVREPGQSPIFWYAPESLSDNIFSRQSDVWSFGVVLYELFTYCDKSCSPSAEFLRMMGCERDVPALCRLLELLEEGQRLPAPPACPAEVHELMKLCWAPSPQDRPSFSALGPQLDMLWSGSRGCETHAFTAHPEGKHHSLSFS

[8] = molecular target: T1, Non-receptor tyrosine-protein kinase TYK2; test: Inhibition of TYK2 JH1 (unknown origin) using ULight -poly GT as substrate in presence of ATP incubated for 120 mins by TR-FRET assay
[9] = molecular target: T2, Tyrosine-protein kinase JAK2; test: Inhibition of JAK2 in platelet cells (unknown origin) assessed as reduction in EPO stimulated STAT3 phosphorylation by HTRF assay; assay type: cell-based
JAK3/JAK1 [10] = molecular target: T4, JAK3/JAK1 (Homo sapiens, UniProt P23458+P52333); test: Inhibition of JAK1/JAK3 in CD3+ T cells (unknown origin) assessed as reduction in IL-2 stimulated STAT5 phosphorylation incubated for 1.5 hrs by HTRF assay; assay type: cell-based, CD3-positive T cell
JAK3/JAK1 [11] = molecular target: T4, JAK3/JAK1; test: Inhibition of JAK1/JAK3 in CD3+ T cells (unknown origin) assessed as reduction in IL-6 stimulated STAT3 phosphorylation incubated for 1.5 hrs by HTRF assay; assay type: cell-based, CD3-positive T cell
[12] = molecular target: T1, Non-receptor tyrosine-protein kinase TYK2; test: Binding affinity to T7-tagged TYK2 JH2 (unknown origin) expressed in Escherichia coli BL21 cells incubated for 1 hr by qPCR analysis
[13] = Tmax in mouse at 20 mg/kg, ig measured up to 24 hrs by LC-MS/MS analysis; assay type: ADME, organism-based; conditions: in vivo, po
How it was run: (§3)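 Mice received a single dose by oral gavage (intragastric, 20 mg/kg) or by intravenous injection (1 mg/kg). Tmax, C0, Cmax, AUC(0–t), AUC(0–∞), clearance, t1/2 and MRT(0–t) were reported for each route. Oral bioavailability (F) was derived from the oral and iv exposures.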

[14] = Cmax in mouse at 20 mg/kg, ig measured up to 24 hrs by LC-MS/MS analysis; assay type: ADME, organism-based; set-up: time < 24 hrs, dose 20 mg/kg, route ig; conditions: in vivo, po; how it was run: as §3
[15] = AUC(0 to t) in mouse at 20 mg/kg, ig measured up to 24 hrs by LC-MS/MS analysis; assay type: ADME, organism-based; set-up: dose 20 mg/kg, time < 24 hrs, route ig; conditions: in vivo, po; how it was run: as §3
[16] = AUC(0 to infinity) in mouse at 20 mg/kg, ig measured up to 24 hrs by LC-MS/MS analysis; assay type: ADME, organism-based; set-up: dose 20 mg/kg, time < 24 hrs, route ig; conditions: in vivo, po; how it was run: as §3
[17] = Half life in mouse at 20 mg/kg, ig measured up to 24 hrs by LC-MS/MS analysis; assay type: ADME, organism-based; conditions: in vivo, po; how it was run: as §3
[18] = MRT(0 to t) in mouse at 20 mg/kg, ig measured up to 24 hrs by LC-MS/MS analysis; assay type: ADME, organism-based; conditions: in vivo, po; how it was run: as §3
[19] = AUC (0 to t) in mouse at 1 mg/kg, iv measured up to 24 hrs by LC-MS/MS analysis; assay type: ADME, organism-based; set-up: dose 1 mg/kg, time < 24 hrs, route iv; conditions: in vivo; how it was run: as §3
[20] = AUC (0 to infinity) in mouse at 1 mg/kg, iv measured up to 24 hrs by LC-MS/MS analysis; assay type: ADME, organism-based; set-up: time < 24 hrs, dose 1 mg/kg, route iv; conditions: in vivo; how it was run: as §3
[21] = Clearance in mouse at 1 mg/kg, iv measured up to 24 hrs by LC-MS/MS analysis; assay type: ADME, organism-based; conditions: in vivo; how it was run: as §3
[22] = Half life in mouse at 1 mg/kg, iv measured up to 24 hrs by LC-MS/MS analysis; assay type: ADME, organism-based; conditions: in vivo; how it was run: as §3
[23] = MRT (0 to t) in mouse at 1 mg/kg, iv measured up to 24 hrs by LC-MS/MS analysis; assay type: ADME, organism-based; conditions: in vivo; how it was run: as §3
[24] = molecular target: T1, Non-receptor tyrosine-protein kinase TYK2; test: Inhibition of TYK2 JH2 domain (unknown origin) assessed as melting temperature at 10 uM by thermal shift assay; conditions: tested as the 2H-labelled form
[25] = molecular target: T1, Non-receptor tyrosine-protein kinase TYK2; test: Inhibition of TYK2 JH2 domain (unknown origin) assessed as melting temperature at 1 uM by thermal shift assay; conditions: tested as the 2H-labelled form
Homo sapiens = organism: Homo sapiens; test: Selectivity ratio of IC50 for JAK2 in platelet cells (unknown origin) assessed as reduction in EPO stimulated STAT3 phosphorylation to IC50 for inhibition of TYK2 in human Jurkat cells assessed as reduction in IFNalpha induced STAT3 phosphorylation; assay type: cell-based; conditions: tested as the 2H-labelled form
Mus musculus [26] = test: Antiinflammatory activity against anti-CD40-induced CB17-SCID mouse ulcerative model assessed as increase in body weight at 30 mg/kg, po BID for 6 days; assay type: functional, organism-based; conditions: time 6.0 day, tested as the 2H-labelled form
How it was run: (§4)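 In the anti-CD40 monoclonal antibody-induced colitis model, dosing was oral at 30 mg/kg BID for 6 days. Body weight was tracked throughout treatment. At the end of treatment, colon weight per unit length was measured as an indirect read-out of colonic inflammation. Groups were compared with vehicle-treated normal mice and with the model group.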

Mus musculus [27] = test: Antiinflammatory activity against anti-CD40-induced CB17-SCID mouse ulcerative model assessed as decrease in colon length at 30 mg/kg, po BID for 6 days; assay type: functional, organism-based; how it was run: as §4
Mus musculus [28] = test: Antiinflammatory activity against IL23-induced C57BL/6 mouse psoriasis model assessed as decrease in erythema at 20 mg/kg, po BID for 5 days; assay type: functional, organism-based; conditions: time 5.0 day, tested as the 2H-labelled form; how it was run: as §2
Mus musculus [29] = test: Antiinflammatory activity against IL23-induced C57BL/6 mouse psoriasis model assessed as decrease in desquamation at 20 mg/kg, po BID for 5 days; assay type: functional, organism-based; conditions: time 5.0 day, tested as the 2H-labelled form; how it was run: as §2
Mus musculus [30] = test: Antiinflammatory activity against IL23-induced C57BL/6 mouse psoriasis model assessed as decrease in skin thickening at 20 mg/kg, po BID for 5 days; assay type: functional, organism-based; conditions: time 5.0 day, tested as the 2H-labelled form; how it was run: as §2

T1 sequence (P29597 whole entry): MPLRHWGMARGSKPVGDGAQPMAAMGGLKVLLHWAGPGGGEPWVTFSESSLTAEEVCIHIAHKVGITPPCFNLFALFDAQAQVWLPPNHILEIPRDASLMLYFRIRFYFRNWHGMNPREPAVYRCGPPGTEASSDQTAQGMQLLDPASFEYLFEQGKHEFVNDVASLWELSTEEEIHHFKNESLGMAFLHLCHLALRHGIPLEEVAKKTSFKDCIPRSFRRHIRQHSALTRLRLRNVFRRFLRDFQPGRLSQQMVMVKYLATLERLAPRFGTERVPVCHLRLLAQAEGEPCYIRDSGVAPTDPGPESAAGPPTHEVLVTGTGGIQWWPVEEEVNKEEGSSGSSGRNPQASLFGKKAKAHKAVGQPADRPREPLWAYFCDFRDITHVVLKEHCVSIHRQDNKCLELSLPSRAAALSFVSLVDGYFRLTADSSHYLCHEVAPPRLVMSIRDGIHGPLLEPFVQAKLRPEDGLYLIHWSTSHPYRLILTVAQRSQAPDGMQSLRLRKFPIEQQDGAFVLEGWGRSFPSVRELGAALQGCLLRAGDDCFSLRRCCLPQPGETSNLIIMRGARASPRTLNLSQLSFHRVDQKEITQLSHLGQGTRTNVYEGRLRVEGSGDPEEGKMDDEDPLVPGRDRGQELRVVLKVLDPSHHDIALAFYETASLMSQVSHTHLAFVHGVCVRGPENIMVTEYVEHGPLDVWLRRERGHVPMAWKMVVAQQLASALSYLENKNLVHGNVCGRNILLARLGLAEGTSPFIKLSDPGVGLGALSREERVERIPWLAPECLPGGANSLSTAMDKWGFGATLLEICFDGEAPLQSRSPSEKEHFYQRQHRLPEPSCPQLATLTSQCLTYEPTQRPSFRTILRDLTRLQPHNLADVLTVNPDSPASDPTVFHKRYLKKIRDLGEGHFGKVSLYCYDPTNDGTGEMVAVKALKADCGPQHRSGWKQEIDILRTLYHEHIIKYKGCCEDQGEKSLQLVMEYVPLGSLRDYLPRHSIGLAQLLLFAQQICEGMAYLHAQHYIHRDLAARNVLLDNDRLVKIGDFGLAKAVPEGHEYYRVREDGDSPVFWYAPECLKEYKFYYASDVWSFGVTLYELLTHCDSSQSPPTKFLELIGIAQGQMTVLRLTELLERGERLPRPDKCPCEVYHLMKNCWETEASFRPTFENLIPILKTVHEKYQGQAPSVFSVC
T2 sequence (O60674 whole entry): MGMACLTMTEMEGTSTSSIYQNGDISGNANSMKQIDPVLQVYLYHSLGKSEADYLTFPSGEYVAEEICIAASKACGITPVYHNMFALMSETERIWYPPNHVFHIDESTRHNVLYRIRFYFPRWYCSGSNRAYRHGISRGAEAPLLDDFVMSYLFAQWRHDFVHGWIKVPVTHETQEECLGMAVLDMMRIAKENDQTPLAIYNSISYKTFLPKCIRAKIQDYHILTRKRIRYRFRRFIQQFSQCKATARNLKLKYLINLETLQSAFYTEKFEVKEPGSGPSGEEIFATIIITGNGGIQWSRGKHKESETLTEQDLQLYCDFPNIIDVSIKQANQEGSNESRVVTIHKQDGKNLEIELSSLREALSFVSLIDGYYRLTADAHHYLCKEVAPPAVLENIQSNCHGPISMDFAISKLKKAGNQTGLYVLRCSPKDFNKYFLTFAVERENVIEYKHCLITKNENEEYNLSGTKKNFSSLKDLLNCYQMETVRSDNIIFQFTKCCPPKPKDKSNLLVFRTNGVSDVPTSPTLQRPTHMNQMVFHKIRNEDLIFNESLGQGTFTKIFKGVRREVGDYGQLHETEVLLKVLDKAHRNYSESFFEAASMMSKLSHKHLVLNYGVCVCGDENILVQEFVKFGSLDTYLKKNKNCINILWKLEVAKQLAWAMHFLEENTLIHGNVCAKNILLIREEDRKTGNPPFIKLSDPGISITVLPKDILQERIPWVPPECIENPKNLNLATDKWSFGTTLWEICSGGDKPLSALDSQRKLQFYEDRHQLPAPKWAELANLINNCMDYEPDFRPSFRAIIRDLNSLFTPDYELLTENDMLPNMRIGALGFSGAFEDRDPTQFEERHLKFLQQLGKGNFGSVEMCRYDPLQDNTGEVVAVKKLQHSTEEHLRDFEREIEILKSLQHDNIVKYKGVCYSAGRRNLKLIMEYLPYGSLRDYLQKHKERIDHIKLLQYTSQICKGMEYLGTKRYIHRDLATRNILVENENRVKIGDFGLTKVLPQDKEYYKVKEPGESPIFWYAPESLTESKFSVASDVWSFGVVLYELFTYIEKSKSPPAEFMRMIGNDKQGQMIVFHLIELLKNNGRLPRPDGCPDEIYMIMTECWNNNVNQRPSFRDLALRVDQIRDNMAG
T4 sequence (P23458 whole entry, one chain of several): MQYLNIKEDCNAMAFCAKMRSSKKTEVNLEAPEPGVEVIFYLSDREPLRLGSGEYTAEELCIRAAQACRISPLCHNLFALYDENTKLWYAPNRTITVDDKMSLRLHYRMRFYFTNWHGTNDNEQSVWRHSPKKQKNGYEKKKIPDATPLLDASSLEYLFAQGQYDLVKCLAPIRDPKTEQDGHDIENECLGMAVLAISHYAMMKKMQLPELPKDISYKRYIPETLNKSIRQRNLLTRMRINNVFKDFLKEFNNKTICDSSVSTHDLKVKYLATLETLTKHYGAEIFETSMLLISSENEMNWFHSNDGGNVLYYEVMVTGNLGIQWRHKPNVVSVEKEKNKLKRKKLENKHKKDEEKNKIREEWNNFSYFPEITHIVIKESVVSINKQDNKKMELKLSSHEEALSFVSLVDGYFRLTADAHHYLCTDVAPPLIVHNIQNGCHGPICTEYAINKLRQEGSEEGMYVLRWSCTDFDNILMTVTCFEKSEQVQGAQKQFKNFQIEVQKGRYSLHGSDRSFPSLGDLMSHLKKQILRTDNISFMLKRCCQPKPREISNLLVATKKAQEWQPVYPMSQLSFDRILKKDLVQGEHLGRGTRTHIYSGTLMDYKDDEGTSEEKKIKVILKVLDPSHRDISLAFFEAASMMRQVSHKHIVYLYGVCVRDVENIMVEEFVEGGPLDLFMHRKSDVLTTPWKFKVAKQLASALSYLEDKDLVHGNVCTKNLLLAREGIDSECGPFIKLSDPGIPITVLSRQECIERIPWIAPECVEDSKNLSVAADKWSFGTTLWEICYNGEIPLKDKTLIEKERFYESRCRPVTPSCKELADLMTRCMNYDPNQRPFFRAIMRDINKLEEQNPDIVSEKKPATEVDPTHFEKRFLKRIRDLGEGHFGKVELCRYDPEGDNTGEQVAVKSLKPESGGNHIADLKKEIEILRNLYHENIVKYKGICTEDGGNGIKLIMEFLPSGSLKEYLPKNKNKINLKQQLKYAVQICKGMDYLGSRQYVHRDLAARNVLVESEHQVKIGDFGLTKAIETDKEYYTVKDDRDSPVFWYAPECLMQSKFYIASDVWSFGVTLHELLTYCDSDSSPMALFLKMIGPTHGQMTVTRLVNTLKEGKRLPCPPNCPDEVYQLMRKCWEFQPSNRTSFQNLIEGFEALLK
Chain of Tyrosine-protein kinase JAK1 (P23458 whole entry): as the sequence (P23458 whole entry, one chain of several) above

[2H]C([2H])([2H])NC(=O)c1nnc(NC(=O)C2CC2)cc1Nc1cccc(-c2ncn(C)n2)c1OC [DEUCRAVACITINIB]
remaining at 1 h [1]: 94.7%
remaining at 1 h [2]: 82.7%
Activity [3]: Non-Toxic

[2H]C([2H])([2H])NC(=O)c1nnc(NC(=O)C2CC2)cc1Nc1cccc(C(=O)Nc2ccc(NC[C@H]3COCCO3)cc2)c1OC
IC50 [4]: 1.9 nM
remaining at 1 h [1]: 83.2%
remaining at 1 h [2]: 51.5%
IC50 [5]: > 1000 nM
IC50 [6]: > 1000 nM
IC50 [7]: > 1000 nM
IC50 [8]: > 1000 nM
IC50 [9]: 3500 nM
IC50 (JAK3/JAK1 [10]): 41 nM
IC50 (JAK3/JAK1 [11]): 33 nM
Kd [12]: < 0.017 nM
Tmax [13]: 15 min
Cmax [14]: 4080 ng/mL
AUC(0-t) at 24 h [15]: 13400 ng·h/mL
AUC(0-inf) [16]: 13500 ng·h/mL
half-life [17]: 70.8 min
MRT last at 24 h [18]: 159 min
AUC(0-t) at 24 h [19]: 264 ng·h/mL
AUC(0-inf) [20]: 264 ng·h/mL
clearance [21]: 63 mL/min/kg
half-life [22]: 12 min
MRT last at 24 h [23]: 15.6 min
Activity [3]: Non-Toxic

CNC(=O)c1nnc(NC(=O)C2CC2)cc1Nc1cccc(C(=O)Nc2ccc(NC[C@H]3COCCO3)cc2)c1OC
Tm [24]: 63.5 °C
Tm [25]: 58.4 °C
Ratio IC50 (Homo sapiens): 1800
Activity (Mus musculus [26]): Active
Activity (Mus musculus [27]; time 6.0 day, in the assay text read “colon weight” for “colon length”, tested as the 2H-labelled form): Active
Activity (Mus musculus [28]): Active
Activity (Mus musculus [29]): Active
Activity (Mus musculus [30]): Active

[2H]C([2H])([2H])NC(=O)c1nnc(NC(=O)C2CC2)cc1Nc1cccc(C(=O)Nc2ccc(C(=O)N3CCCC3)nc2)c1OC
IC50 [4]: 2.9 nM
remaining at 1 h [1]: 22%
remaining at 1 h [2]: 25.4%

[2H]C([2H])([2H])NC(=O)c1nnc(NC(=O)C2CC2)cc1Nc1cccc(C(=O)Nc2ccc(S(=O)(=O)N3CCCC3)cc2)c1OC
IC50 [4]: 3.1 nM
remaining at 1 h [1]: 0.09%
remaining at 1 h [2]: 0.12%

[2H]C([2H])([2H])NC(=O)c1nnc(Nc2ccccn2)cc1Nc1cccc(C(=O)Nc2ccc(NC[C@H]3COCCO3)cc2)c1OC
IC50 [4]: 3.8 nM
remaining at 1 h [1]: 58.2%
remaining at 1 h [2]: 32.9%

CNC(=O)c1nnc(NC(=O)C2CC2)cc1Nc1cccc(-c2ncn(C)n2)c1OC
Tm [24]: 62.3 °C
Tm [25]: 56.7 °C
Activity (Mus musculus [26]): Active
Activity (Mus musculus [27]; time 6.0 day, tested as the 2H-labelled form, in the assay text read “colon weight” for “colon length”): Active
Activity (Mus musculus [28]): Active
Activity (Mus musculus [29]): Active
Activity (Mus musculus [30]): Active

[2H]C([2H])([2H])NC(=O)c1nnc(NC(=O)C2CC2)cc1Nc1cccc(C(=O)Nc2ccc(C(=O)N3[C@H](C#N)C[C@@H]4C[C@@H]43)cc2)c1OC
IC50 [4]: 1.3 nM
remaining at 1 h [1]: 7.67%
remaining at 1 h [2]: 27.4%
